Compound activity deposited in PubChem BioAssay by The Scripps Research Institute Molecular Screening Center.
In the library only some 3.7% were active in any assay of this set; here they are far more common.
TAAR1 ag – human TAAR1 agonism | CHO RD-HGA16 TAAR1, Fluo-8 calcium fluorescence; vehicle wells 0%, saturating PEA agonist 100% | 360,000 compounds, 0.99% hits | AID 624467 | activation, % at 3 µM | Q96RJ0;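 active = activation above the mean activation of all test compounds in the run plus 3 SD, cut at about 38% in these data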
Target sequence (Q96RJ0 whole entry, looked up): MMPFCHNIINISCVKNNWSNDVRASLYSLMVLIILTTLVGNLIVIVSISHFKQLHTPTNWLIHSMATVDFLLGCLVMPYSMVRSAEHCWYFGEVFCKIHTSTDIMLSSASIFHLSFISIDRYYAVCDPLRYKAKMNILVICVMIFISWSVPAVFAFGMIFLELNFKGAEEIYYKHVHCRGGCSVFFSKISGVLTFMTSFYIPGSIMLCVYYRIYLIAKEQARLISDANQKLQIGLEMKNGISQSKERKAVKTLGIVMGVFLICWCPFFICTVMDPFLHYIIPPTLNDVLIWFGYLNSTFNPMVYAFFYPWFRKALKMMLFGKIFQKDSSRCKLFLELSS
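Assay system – CHO-derived RD-HGA16 cells with stable Gα16 and human TAAR1 · Compound dosing – one-point dosing at 3 µM (nominal) · Incubation – 17-24 h seeding, 75 min 37 °C dye, 30 min RT · Measured by – kinetic Fluo-8 calcium fluorescence · Control set – DMSO vehicle as 0%, PEA at EC100 as 100% · Repeats – single well for each compound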
HCV core dimer – blocks dimerization of HCV core protein; 300,000 compounds, 0.33% hits; TR-FRET GST/Flag-core106 dimerization, 1536-well; inhibition, % at 5 µM;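 active = inhibition above the mean of all tested compounds plus 3 SD, set per screening campaign, cut at about 45% in these data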
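Assay system: tagged HCV core106 pair (GST and Flag); medium: KF-containing HEPES buffer, pH 7.45, DTT, CHAPS, BSA; also added: Eu donor and XL665 acceptor anti-tag antibodies; dosing: 5 µM single dose; timing: compound-protein-antibody incubation 4 h at 22.5 °C; signal: TR-FRET 671 and 617 nm emission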
TAAR1 antagonist – antagonists of human TAAR1; Q96RJ0; CHO RD-HGA16 TAAR1, Fluo-8 calcium fluorescence, antagonist; inhibition, % at 3 µM; 360,000 compounds, 1.5% hits; AID 624466;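 active = inhibition above a per-plate cutoff, the mean inhibition of test compounds on that plate plus 3 SD, cut at about 49% in these data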
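System: CHO RD-HGA16 cells bearing hTAAR1. Reagent: EC80 β-phenethylamine stimulus. Schedule: seeding 17-24 h prior, 75-min 37 °C, 30-min RT dye loading. Signal: Fluo-8 intracellular calcium dye fluorescence, real-time kinetic reads. Read-out: % inhibition from peak post-agonist over basal fluorescence ratio. Benchmarks: vehicle wells and EC80 agonist wells. Replicates: n of 1.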
rCAG binder – molecules binding r(CAG) RNA repeats. r(CAG) RNA repeat, TO-PRO-1 dye displacement fluorescence. inhibition, % at 3 µM. 370,000 compounds, 1.3% hits. AID 651821;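 active = inhibition above the plate cutoff, the mean of all test compounds on that plate plus 3 SD, cut at about 35% in these data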;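 note: higher means more dye released from RNA so lower well fluorescence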
NS3 helicase inh – HCV NS3 helicase inhibition | NS3 helicase DNA unwinding, Cy5 molecular beacon fluorescence | inhibition, % at 10.9 µM | 290,000 compounds, 0.56% hits;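 active = inhibition above the mean of all tested compounds plus 3 SD, set per campaign, cut at about 35% in these data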
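Compound dosing – single dose, 10.9 µM nominal final, DMSO 0.8% final · System – NS3 helicase fragment of HCV · Buffer or medium – MOPS pH 6.5, MgCl2, DTT, Tween20, BSA · Signal – Cy5 beacon fluorescence read at start and 1 h · Also added – annealed dual-labelled DNA beacon duplex, ATP-started · Schedule – 1 h at 25 °C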
Hits are given with their value; - = inactive; . = no result given.

SMILES | TAAR1 ag | HCV core dimer | TAAR1 antagonist | rCAG binder | NS3 helicase inh
C/C=C/C=C/C(=O)Nc1cccc(C2=NOC3(C2)C[C@H](C(N)=O)N(C(=O)CC(c2ccccc2)c2ccccc2)C3)c1 (stereo partly drawn) | . | 48 | . | . | .
COc1ccc(CCNCc2ccc(OCc3ccccc3)cc2)cc1 | 43.5 | - | - | - | -
COc1ccc(S[C@]2(C(=O)N3CCN(c4ncccn4)CC3)CC(=O)N(C(=O)/C=C/c3ccccc3)[C@@H]2c2ccc(OC)cc2)cc1 | . | . | . | - | .
Cc1cc(C)cc(NC(=O)OC2CCC23CCCCC3)c1 (stereo not drawn) | . | . | . | - | .
O=C(c1cc(=O)[nH]c2ccccc12)N1CCN(S(=O)(=O)c2ccc(Cl)cc2)CC1 | - | . | 59 | - | .
Cc1noc(NS(=O)(=O)c2ccc(N/C=C\C(=O)c3ccccc3)cc2)c1C | - | - | - | - | -
CC(=O)Oc1ccc(C(=O)[C@H]2[C@H]3C(=O)N(c4cccc5ccccc45)C(=O)[C@H]3[C@@H]3C=CC=NN32)cc1 | - | 52.1 | - | - | -
CCN(CC)c1ccc(/C=C(/C#N)c2nc3ccc(C)cc3[nH]2)c(OC(C)C)c1 | 41.2 | - | 72.6 | - | -
Nc1[nH]c(C(=O)c2ccccc2)c(-c2ccccn2)c1C(=O)c1c[nH]c2ccc(F)cc12 | - | . | - | - | .
Cc1ccc(SCc2c(C(=O)N/N=C/c3cccs3)nnn2-c2nonc2N)cc1 | - | . | 62.1 | - | .
O=C(COc1ccccc1)NC(=S)Nc1cccc2c(O)cccc12 | 42.2 | . | - | - | .
CCCc1ccc(OCc2ccc(C(=O)N3CCN(c4ccccn4)CC3)o2)c(OC)c1 | - | - | 51 | - | -
COc1ccccc1NC(=O)CC1SC(=N)N(c2ccccc2)C1=O (stereo not drawn) | - | - | - | - | -
CC(C)(C)N1C(=O)c2ccc(C(=O)O)cc2C1=O | - | - | - | - | -
Cc1cc(C)c(NS(=O)(=O)c2ccccc2)c(C)c1 | - | . | - | - | .
COCCN1Cc2cccc(C(=O)Nc3cccc(-c4nc5ccccc5[nH]4)c3)c2C1=O | - | - | 61.2 | - | -
COc1ccc2c(c1)[nH]c1c(=O)n(Cc3ccco3)cnc12 | 47.5 | - | - | - | -
Cc1ccc(S(=O)(=O)CCC(=O)NCCN2C(=O)S/C(=C\c3ccccc3)C2=O)cc1 | - | - | 54.6 | - | -
O=C(Nc1ccc(F)cc1)OCCCN1C(=O)CCC12CCCCC2 | . | . | . | - | .
CCOc1ccc2nc3cc(NCc4ccc(OC)cc4)ccc3c(N)c2c1 | . | - | . | . | -
COC(=O)c1sccc1NC(=O)Nc1ccc(Cl)c(Cl)c1 | - | - | 53.8 | - | -
O=C(c1cc(=O)[nH]c2ccccc12)N1CCN(Cc2ccc3c(c2)OCO3)CC1 | - | . | - | - | .
Cc1cccc(NC(=O)Nc2cnccn2)c1 | - | - | - | - | -
Cc1ccc(C(=O)Oc2cccc(NC(=O)c3cccs3)c2)cc1S(=O)(=O)N1CCOCC1 | - | - | 57 | - | -
COc1ccc(Cn2ccc3ccc(-c4ccc5ccn(Cc6ccccc6F)c5c4)cc32)cc1 | . | . | . | - | .
SMILES | TAAR1 ag | HCV core dimer | TAAR1 antagonist | rCAG binder | NS3 helicase inh
C/C=C\C=C\C(=O)Nc1cccc(C2=NOC3(C2)C[C@H](C(N)=O)N(C(=O)c2ccccc2C(=O)c2ccccc2)C3)c1 (stereo partly drawn) | . | 50 | . | . | .
O=C(CNC(=O)c1ccccc1)OCC(=O)c1c[nH]c2ccccc12 | 39.7 | . | - | - | .
CN(C)C(=O)c1ccc(Nc2nc(-c3cccs3)nc3ccccc23)cc1 | - | - | 51 | - | -
COc1cc(/C=N/NC(=O)c2cccc(NC(=O)c3ccccc3Cl)c2)ccc1O | - | - | 53 | - | -
C(=N\Nc1nc(-c2cccnc2)nc2ccccc12)/c1ccccc1 | - | - | - | - | -
O=C1C2CC=C(Cl)CC2C(=O)N1CN(Cc1ccco1)CN1C(=O)C2CC=C(Cl)CC2C1=O (stereo not drawn) | - | 80 | - | - | -
Cc1ccc(CN2CCCCC(NC(=O)c3c(F)cccc3F)C2=O)cc1 (stereo not drawn) | . | . | . | - | .
CCOC(=O)CNS(=O)(=O)c1cc(-c2nnc(Nc3ccc4c(c3)OCO4)c3ccccc23)ccc1C | - | - | 59 | - | -
CN1C(=O)c2cc(NC(=O)Nc3ccccc3)ccc2OC[C@H]2O[C@@H](CC(=O)Nc3cc(F)ccc3F)CC[C@@H]21 | . | . | . | - | .
CCOC(=O)C1=C(C)N(c2ccccc2)C(=O)/C1=C\c1cccs1 | - | - | - | - | -
O=C(c1cccs1)n1ccc2ccc(-c3ccc4ccn(C(=O)c5cccs5)c4c3)cc21 | . | . | . | - | .
CC(C)CC(NC(=O)C(CC(C)C)NC(=O)OC(C)(C)C)C(=O)O (stereo not drawn) | - | - | - | - | -
COc1ccc(C(=O)CC2(O)C(=O)N(CN3CCOCC3)c3ccc(Br)cc32)cc1 (stereo not drawn) | - | . | - | - | .
Cc1sc2ncnc(SCC(=O)NC(=O)NCc3ccco3)c2c1C | - | 50 | - | - | -
O=C(C1CCCN1S(=O)(=O)c1ccc(F)cc1)N1CCc2ccccc2C1 (stereo not drawn) | . | . | . | - | .
CNCCNC[C@H](Cc1cccc2ccccc12)NCCc1ccccc1 | 38 | . | - | - | .
COc1ccc(OCC(=O)Nc2cccc(-c3nc4ccccc4o3)c2)cc1 | - | - | 49.4 | - | -
Cc1ccc(-c2nc3c(Cl)cc(C(F)(F)F)cn3c2Cc2ccsc2)cc1 | - | . | - | 55.1 | .
O=C(C1CCCN1S(=O)(=O)c1ccc([N+](=O)[O-])cc1)N1CCc2ccccc2C1 (stereo not drawn) | . | . | . | - | .
O=C(NCc1ccccc1)[C@@H]1CCCN1C(=O)[C@H]1CCCN1C(=O)c1cccc(F)c1 | - | . | - | - | .
O=C(OC12CCCN(C1)/C(=C/c1ccc(Cl)cc1)C2)C1CCCCC1 (stereo not drawn) | . | . | . | - | .
COc1ccc(-c2cc(C3CCN(c4cc(Cl)nc(N)n4)CC3)[nH]n2)cc1 | 42.7 | - | - | - | -
CCc1nnc(NS(=O)(=O)c2ccccc2)s1 | - | - | - | - | -
Cc1ccc(NC(=O)c2cccc(C(=O)Nc3ccc(C)cc3C(=O)O)c2)c(C(=O)O)c1 | - | - | - | - | -
COC(=O)NC1c2ccccc2Oc2ccccc21 | - | - | - | - | -
Cc1ccccc1SCC(=O)OCC(=O)Nc1sccc1C(N)=O | - | - | 49.0 | - | -
COC(=O)c1cc(NC(=O)Nc2ccccc2)ccc1Cl | - | - | 53.6 | - | -
CC(C)(C)c1ccc(C(=O)Nc2ccccc2Cl)cc1 | - | - | - | - | -
CC1OC(CC(=O)O)CC2=C1C(=O)c1c(O)cccc1C2=O (stereo not drawn) | 83 | . | 63 | - | .
